In ChEMBL document CHEMBL1156071, “Novel L-xylose derivatives as selective sodium-dependent glucose cotransporter 2 (SGLT2) inhibitors for the treatment of type 2 diabetes” (J Med Chem, 2009):

Assays:
[1] = biological target: T1, Sodium/glucose cotransporter 2 (Homo sapiens, UniProt P31639); assay: Inhibition of human SGLT2 expressed in HEK293 cells assessed as inhibition of [14C]alpha-methylglucopyranoside uptake; type: cell-based
T1 sequence (P31639 whole entry): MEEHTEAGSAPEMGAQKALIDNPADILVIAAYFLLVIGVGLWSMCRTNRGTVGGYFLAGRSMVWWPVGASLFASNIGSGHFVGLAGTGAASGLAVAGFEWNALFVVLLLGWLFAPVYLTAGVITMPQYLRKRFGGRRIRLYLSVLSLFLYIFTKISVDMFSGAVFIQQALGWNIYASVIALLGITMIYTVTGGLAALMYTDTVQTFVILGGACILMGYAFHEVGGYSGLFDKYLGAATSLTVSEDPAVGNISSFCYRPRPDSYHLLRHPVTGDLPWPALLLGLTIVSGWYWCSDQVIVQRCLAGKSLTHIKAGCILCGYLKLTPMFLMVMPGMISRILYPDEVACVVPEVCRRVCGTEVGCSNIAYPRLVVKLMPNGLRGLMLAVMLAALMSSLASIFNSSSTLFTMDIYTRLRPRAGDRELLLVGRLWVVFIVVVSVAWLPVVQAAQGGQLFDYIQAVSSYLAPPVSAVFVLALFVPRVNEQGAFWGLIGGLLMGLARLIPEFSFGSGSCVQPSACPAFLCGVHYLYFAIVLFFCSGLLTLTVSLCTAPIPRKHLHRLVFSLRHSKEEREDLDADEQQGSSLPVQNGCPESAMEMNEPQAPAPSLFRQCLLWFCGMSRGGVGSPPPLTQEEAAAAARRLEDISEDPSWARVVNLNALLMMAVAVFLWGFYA
How it was run: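 Cells stably expressing human SGLT2 were used to measure sodium-coupled uptake of [14C]α-methylglucopyranoside, a metabolically stable SGLT-specific glucose analogue. Uptake was measured across increasing compound concentrations, and IC50 was derived from the inhibition of uptake.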

[2] = biological target: T2, Sodium/glucose cotransporter 2 (Mus musculus, UniProt Q923I7); assay: Inhibition of mouse SGLT2-mediated [14C]alpha-methylglucopyranoside uptake by cell based assay
T2 sequence (Q923I7 whole entry): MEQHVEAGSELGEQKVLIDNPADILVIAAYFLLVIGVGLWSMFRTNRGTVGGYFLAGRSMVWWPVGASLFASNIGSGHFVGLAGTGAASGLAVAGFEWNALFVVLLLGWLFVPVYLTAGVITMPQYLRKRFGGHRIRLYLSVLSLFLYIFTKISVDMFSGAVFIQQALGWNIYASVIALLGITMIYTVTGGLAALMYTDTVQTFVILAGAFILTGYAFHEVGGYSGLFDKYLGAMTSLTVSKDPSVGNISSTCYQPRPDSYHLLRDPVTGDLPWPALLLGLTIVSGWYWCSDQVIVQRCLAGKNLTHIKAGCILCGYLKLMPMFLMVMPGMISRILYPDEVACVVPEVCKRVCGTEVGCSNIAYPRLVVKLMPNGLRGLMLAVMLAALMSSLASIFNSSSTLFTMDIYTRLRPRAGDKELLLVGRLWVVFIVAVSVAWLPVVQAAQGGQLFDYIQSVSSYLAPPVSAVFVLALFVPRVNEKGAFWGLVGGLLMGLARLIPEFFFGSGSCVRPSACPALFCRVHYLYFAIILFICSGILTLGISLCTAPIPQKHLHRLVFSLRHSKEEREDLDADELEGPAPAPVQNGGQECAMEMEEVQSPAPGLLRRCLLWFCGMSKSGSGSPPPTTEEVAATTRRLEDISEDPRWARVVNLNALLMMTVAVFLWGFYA

[3] = test system: Mus musculus; assay: Induction of glucosuria in high fat diet induced obese albino C57 mouse at 10 to 100 mg/kg, po administered as single administration measured after 17 hrs by glucose excretion assay; type: functional, organism-based
How it was run: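 Adult C57 diet-induced obese mice were given one oral gavage dose spanning 10 to 100 mg/kg. Urinary glucose excretion was measured over the first 17 h after dosing, n = 6 per group, with a vehicle-treated group included.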

Compound	IC50 [1] [nM]	IC50 [2] [nM]	Activity [3]
CCOc1ccc(Cc2cc([C@@H]3OC(OC)[C@@H](O)[C@H](O)[C@H]3O)ccc2C)cc1 (mixture of isomers)	55	23	–
CCOc1ccc(Cc2cc([C@@H]3OC(OCCN(C)C)[C@@H](O)[C@H](O)[C@H]3O)ccc2Cl)cc1 (mixture of isomers)	3600	2200	–
CCOc1ccc(Cc2cc([C@@H]3OC(OC(C)C)[C@@H](O)[C@H](O)[C@H]3O)ccc2Cl)cc1 (stereo in doubt; 9b)	33	15	–
CCOc1ccc(-c2cccc([C@@H]3OC(OC)[C@@H](O)[C@H](O)[C@H]3O)c2)cc1 (mixture of isomers)	4600	1900	–
CCOc1ccc(Cc2cc([C@@H]3OC(OC)[C@@H](O)[C@H](O)[C@H]3O)ccc2Cl)cc1 (mixture of isomers; 7a)	–	–	Dose-dependent effect
COC1O[C@@H](c2ccc(Cl)c(Cc3ccc(O)cc3)c2)[C@H](O)[C@@H](O)[C@@H]1O (mixture of isomers)	32	8	–
CCOc1ccc(Oc2cc([C@@H]3OC(OC)[C@@H](O)[C@H](O)[C@H]3O)ccc2Cl)cc1 (mixture of isomers)	2400	1900	–
COC1O[C@@H](c2ccc(Cl)c(Cc3ccc(Oc4nccs4)cc3)c2)[C@H](O)[C@@H](O)[C@@H]1O (mixture of isomers)	150	60	–
COc1ccc(Sc2cc([C@@H]3OC(OC)[C@@H](O)[C@H](O)[C@H]3O)ccc2Cl)cc1 (mixture of isomers)	180	100	–
CCOc1ccc(Cc2cc([C@@H]3OC(OC(C)C)[C@@H](O)[C@H](O)[C@H]3O)ccc2Cl)cc1 (mixture of isomers)	420	190	–
COC1O[C@@H](c2ccc(Cl)c(Cc3ccc(OC(=S)N(C)C)cc3)c2)[C@H](O)[C@@H](O)[C@@H]1O (mixture of isomers)	740	330	–
CCOc1ccc(Cc2cc([C@@H]3OC(OCC)[C@@H](O)[C@H](O)[C@H]3O)ccc2Cl)cc1 (mixture of isomers)	58	19	–
CCOc1ccc(Cc2cc([C@H]3OC(OC)[C@H](O)[C@@H](O)[C@@H]3O)ccc2Cl)cc1 (some centres not stated)	> 30000	9200	–
CCOc1ccc(C(=O)c2cc([C@@H]3OC(OC)[C@@H](O)[C@H](O)[C@H]3O)ccc2Cl)cc1 (single isomer, unassigned)	100	57	–
